What is called IC50 is the concentration that inhibits the measured activity by half. As a reminder, the CC50 is the concentration that lowers cell viability or growth by half. The LD50 is the dose at which mortality reaches 50%.

From ChEMBL document CHEMBL4706564 (Eur J Med Chem, 2020) come the findings set out here.

The nature of data set [1]: cells. The note with it: Orthoebolavirus, Mayinga, HEK-293T. The data set is classed as cell-based, Ebolavirus, HEK293T.
Data set [2] in a line: cells. The note with it: Vesicular stomatitis virus, HEK-293T. The data set is classed as cell-based, HEK293T.
A short description of data set [3]: (§1) Cytotoxicity against human HEK293T cells incubated for 48 hrs by MTT assay. The note with it: HEK293T cells. The data set is classed as cell-based, HEK-293T. In a few lines: (§2)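 HEK293T cells at 10⁵ cells/ml were added to two-fold compound dilutions in 10% DMEM and incubated 48 h at 37 °C, 5% CO2. MTT (5 mg/ml stock in PBS, 1/10 volume) was added for 2 h, and formazan was dissolved in DMSO before reading optical density. Each concentration was run in triplicate. CC50 was the concentration giving 50% cell death, or halving OD versus control.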
(In general: Tetrazolium assays rely on reduction of a dye to a coloured formazan, in cell work by metabolically active cells.)

Data set [4] in a line: (§3) Cytotoxicity against African green monkey Vero cells assessed as reduction in cell survival incubated for 10 days by neutral red dye based colorimetric analysis. Conditions: chlorocebus sabaeus, Vero cells; time 10 day; call rule not given here. In a few lines:
(§4)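 Confluent Vero monolayers received six concentrations from 3-fold serial dilutions in DMEM of DMSO-dissolved compound, plus medium without virus. After 10 days at 37 °C, 5% CO2, cells were stained with neutral red and read at 490 nm. CC50 came from a 4-parameter fit, with at least 3 analyses per compound.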

Data set [5] concerns Marburgvirus. Nature of the data set: Antiviral activity against MARV Popp infected in African green monkey Vero cells assessed as inhibition of viral infection by measuring reduction in virus-induced cytotoxicity incubated for 10 days by neutral red dye based colorimetric analysis. The data set is classed as functional, organism-based.
Another data set relates to Zaire ebolavirus. Description: Antiviral activity against Zaire ebolavirus infected in African green monkey Vero cells assessed as inhibition of viral infection by measuring […] incubated for 10 days by neutral red dye based colorimetric analysis. In kind it is functional, organism-based.
For the next data set, the system named is HEK-293T. The description is as §1. The data set is classed as cell-based. Conditions: hek-293t, 48 h. In a few lines: as §2
The subject of the next data set is Vero. The description is as §3. The note with it: chlorocebus sabaeus, vero, 240 h; time 10 day. The essentials:
as §4

The next data set relates to Influenza A virus. Description: Antiviral activity against Influenza A virus (H1N1). The data set is classed as functional, organism-based.
Data set [6] has as its system Ebolavirus. Description: Antiviral activity against VSV-G pseudotyped EBOV infected in human HeLa cells. The note with it: Orthoebolavirus. The data set is classed as functional, organism-based.
Data set [7] deals with Marburgvirus. Description: Antiviral activity against VSV-G pseudotyped MARV infected in human HeLa cells. In kind it is functional, organism-based. Conditions: Orthomarburgvirus.
The next data set is described as follows: in vitro. The note with it: human, HEK293T cells.
In data set [8] the test system is Ebolavirus. Nature of the data set: Antiviral activity against eGFP-positive VSV-G pseudotyped EBOV infected in human U2OS cells assessed as reduction in virus entry cells pre-incubed with compound for 1 hr followed by viral infection and measured after 12 to 14 hrs by fluorescence microscopic analysis. The data set is classed as functional, organism-based. Conditions: Orthoebolavirus.

A short description of data set [9]: Acute toxicity in ICR mouse assessed as animal death at 0.14 to 1.08 g/kg, ig and measured for 7 days. Conditions: in vivo, po, 168 h, dose 0.14-1.08 g/Kg, time 7 day. The essentials: (§5)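 Outbred ICR mice, randomised into groups of 2. Each group got a single oral gavage dose of 1.08, […], 0.27 or 0.14 g/kg, given as a suspension in 10% DMSO in water at 0.1 mL/10 g. Controls received solvent only. Survival was recorded over 7 days.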

A short description of data set [10]: Acute toxicity in ig dosed ICR mouse. In kind it is organism-based. The note with it: in vivo, po. The essentials:
as §5

A value given as a limit tells only on which side of the number the result lay.

`CCN1CCN(CCC(=O)O[C@@H]2C[C@@H]3CC[C@@]2(C)C3(C)C)CC1`: the concentration for half-maximal inhibition (IC50) in the data set “cells [1]” is 1600 nM; in the data set “cells [2]”, 80.5 µM; with Marburgvirus [5] (Orthomarburgvirus, Popp, Vero, 240 h, read-out: IC50), 17.8 µM; with Zaire ebolavirus (vero), “Not Active”. Moreover, half-maximal cytotoxicity in data set [3] (CC50 at 48 h) was put at 264 µM. In addition, the 50% cytotoxic concentration (CC50) at 240 h in data set [4] came to 19.2 µM.
`CC1CCN(CCC(=O)O[C@@H]2C[C@@H]3CC[C@@]2(C)C3(C)C)CC1` [listing 1 of 2 here]: the CC50 in the data set with HEK-293T came to 69.8 µM; in the data set with Vero, 144 µM. The IC50 in the data set with Marburgvirus [5] (vero, read-out: IC50) was 5.7 µM; in the data set on Zaire ebolavirus (vero, read-out: IC50), 64.7 µM.
In the case of `CC1CCN(CCC(=O)O[C@@H]2C[C@@H]3CC[C@@]2(C)C3(C)C)CC1` [listing 2 of 2 here], the concentration for half-maximal inhibition (IC50) in “cells [1]” worked out at 300 nM; with Marburgvirus [5] (vero, read-out: IC50) it was 2.2 µM; in the data set with Zaire ebolavirus (Zaire ebolavirus, Vero, 240 h, read-out: IC50) it was 54.3 µM; in the data set with Influenza A virus, 15.3 µM. Moreover, the 50% cytotoxic concentration (CC50) with HEK-293T came to 280 µM; in the data set with Vero, 69.3 µM.
For the molecule `N#Cc1c(NCCN)nc(-c2ccccc2)c2c1CCCC2`, the IC50 was 24.4 µM in the data set with Ebolavirus [6] and 6.2 µM in the data set on Marburgvirus [7].
With `CN1CCN(CCC(=O)O[C@@H]2C[C@@H]3CC[C@@]2(C)C3(C)C)CC1`, the concentration for half-maximal inhibition (IC50) was 300 nM in the data set “cells [1]”; 173 µM in “cells [2]”; “Not Active” in the data set with Marburgvirus [5] (vero); “Not Active” in the data set on Zaire ebolavirus (vero); 1.9 µM with Influenza A virus. The same molecule showed a CC50 at 48 h in data set [3] of 282 µM. Besides, in data set [4], the cytotoxic concentration (CC50) at 240 h was 61.4 µM. For the same molecule, the selectivity ratio in the data set “in vitro” was determined as 870.
As to `CC1(C)[C@H]2CC[C@]1(C)[C@H](OC(=O)CCN1CCOCC1)C2`, the half-inhibitory concentration (IC50) in the data set “cells [1]” is 8500 nM; in “cells [2]”, 320 µM; with Marburgvirus [5] (vero) it was “Not Active”; with Zaire ebolavirus (vero) it was “Not Active”; in the data set on Influenza A virus, 12.2 µM. For the same molecule, in data set [3], the CC50 at 48 h was 305 µM. Also, the CC50 at 240 h in data set [4] was found to be 122 µM. Moreover, the selectivity ratio in “in vitro” amounted to 36.
Take `O=[N+]([O-])c1cc(S(=O)(=O)NCCN2CCOCC2)ccc1Sc1nnnn1-c1ccccc1`: the IC50 was 1.9 µM with Ebolavirus [6] and 12.9 µM in the data set on Marburgvirus [7].
As for `CC1(C)[C@H]2CC[C@]1(C)[C@H](OC(=O)CCN1CCCCC1)C2`, the concentration for half-maximal inhibition (IC50) in “cells [2]” was 93 µM; in the data set with Marburgvirus [5] (vero, read-out: IC50), 3.7 µM; in the data set on Zaire ebolavirus (vero, read-out: IC50) it was 47.5 µM; in the data set on Influenza A virus, 7.8 µM. In the data set with HEK-293T, this molecule showed a CC50 of 290 µM. Besides, in data set [4], the CC50 at 240 h turned out to be 443 µM.
For `CCCNC(=O)[C@@H]1O[C@H]1C(=O)N[C@@H](Cc1ccc(C)cc1)C(=O)N[C@H](C(=O)N1CCN(Cc2ccccc2)CC1)c1ccccc1`, the concentration for half-maximal inhibition (IC50) in the data set with Ebolavirus [8] came to 70 nM.
Turning to `CC1(C)[C@H]2CC[C@]1(C)[C@H](OC(=O)CCN1CCCCC1)C2.Cl`, the CC50 in the data set on HEK-293T is 87 µM; with Vero, 279 µM. Besides, the IC50 with Marburgvirus [5] (vero, read-out: IC50) worked out at 18.1 µM; with Zaire ebolavirus (vero, read-out: IC50) it was 9.1 µM. For the same molecule, the Activity entry in [9] was “Non-Toxic”. The same molecule registered an LD50 in data set [10] of over 1000 mg/kg.
